From ChEMBL document CHEMBL2321691 (J Med Chem, 2013)
The source made the active and inactive calls. No cut-off for these calls is given here.

Key:
HL-60 = experiment: Cytotoxicity against human HL60 cells assessed as growth inhibition after 72 hrs by XTT assay; type: functional, cell-based; details: HL-60, 72 h
Outline: (§1)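 Cells seeded at 1.5 x 10^3 per well (A549, HeLa, HT-29) or 3 x 10^3 (HL-60) in medium with 10% heat-inactivated FBS. Compound tested from 10-5 to 10-13 M for 72 h at 37 °C, then XTT readout. […] Triplicate wells, three experiments; mean ± S.D.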

HeLa [1] = experiment: Cytotoxicity against human HeLa cells assessed as growth inhibition after 72 hrs by XTT assay
Bos taurus = species on record: Bos taurus; experiment: Inhibition of bovine brain tubulin polymerization at 20 uM after 30 mins by spectrophotometry
Outline: (§2)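 Bovine brain tubulin at 1.5 mg/mL, pH 6.7, in 0.1 M MES, 1 mM EGTA, 1 mM MgCl2, 1 mM β-ME, 1.5 mM GTP with ligand. Incubated 20 °C for 30 min, then on ice 10 min. Assembly read as the A450 rise on a shift from 4 to 38 °C; inhibition is plateau minus baseline against ligand-free control. IC50 from monoexponential fits.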

[2] = Inhibition of bovine brain tubulin polymerization after 30 mins by spectrophotometry; parameters: species or system Bos taurus; outline: as §2
A549 = experiment: Cytotoxicity against human A549 cells assessed as growth inhibition after 72 hrs by XTT assay; type: functional, cell-based; details: A549, 72 h; outline: as §1
HT-29 = experiment: Cytotoxicity against human HT-29 cells assessed as growth inhibition after 72 hrs by XTT assay; type: functional, cell-based; details: HT-29, 72 h; outline: as §1
HeLa [3] = experiment: Cell cycle arrest in human HeLa cells assessed as accumulation at G2/M phase at 10^-8 M incubated for 18 hrs by propidium iodide staining-based FACS flow cytometric analysis relative to control; type: functional
Outline: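 HeLa cells treated 18 h at 10^-8 M, with untreated controls run in parallel. 2-4 x 10^5 cells fixed overnight in 70% ethanol at 4 °C, washed in PBS, then incubated 1 h at room temperature with 1 mg/mL RNAse A and 20 µg/mL propidium iodide. DNA content read by FACSCalibur flow cytometry; percentage of cells in G2/M. Representative of three experiments.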

HeLa [4] = experiment: Induction of apoptosis in human HeLa cells assessed as PARP cleavage at 50 nM by Western blotting analysis; type: functional, cell-based
Outline: (§3)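 HeLa cells given 50 nM compound for several times; untreated controls run in parallel. About 5 x 10^6 cells lysed and run on reducing SDS gels (12% for caspase-3, 8% for PARP), then blotted to nitrocellulose. Probed overnight with anti-active caspase-3 (p19/p17) or C2.10 anti-PARP (116 kDa and p85), each 1:1000. β-actin loading control; ECL detection. Three experiments.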

HeLa [5] = experiment: Induction of apoptosis in human HeLa cells assessed as accumulation at sub-G0/G1 phase at 50 nM after 72 hrs by […] analysis; type: functional, cell-based
HeLa [6] = experiment: Induction of apoptosis in human HeLa cells assessed as processing of procaspase-3 into the p19/p17 active form at 50 nM by Western blotting analysis; type: functional, cell-based; outline: as §3
HeLa [7] = experiment: Inhibition of microtubule system in human HeLa cells at 10 nM after 18 hrs by confocal microscopic analysis; type: cell-based
Outline: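 HeLa cells grown on poly-L-lysine coverslips and treated 18 h at 10^-8 M. Washed in HPEM (pH 6.6), fixed 15 min in 4% paraformaldehyde, permeabilized with 0.5% Triton X-100. Stained with anti-α-tubulin (1:150, 1 h), then CY3 anti-mouse IgG (1:100, 1 h, 4 °C). Imaged by confocal microscopy; representative of at least three experiments.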

SMILES | inhibition (Bos taurus) [%] | IC50 [2] [µM] | IC50 (HL-60) [µM] | IC50 (HeLa [1]) [µM] | IC50 (A549) [µM] | IC50 (HT-29) [µM] | Activity (HeLa [3]) [%] | Activity (HeLa [4]) | Activity (HeLa [5]) | Activity (HeLa [6]) | inhibition (HeLa [7])
C=C(c1cc(OC)c(OC)c(OC)c1)c1ccc2c(ccn2C)c1 | 96 | 0.7 | 0.0028 | 0.0027 | 0.028 | 0.0031 | – | – | – | – | –
COc1ccc(C(=CC=O)c2ccc3c(c2)c(C=O)cn3C)c(OC)c1OC | 98 | 5.9 | 0.3 | 0.3 | 0.35 | 0.3 | – | – | – | – | –
C=C(c1cc(OC)c(OC)c(OC)c1)c1ccc2c(c1)c(CO)cn2C | 32 | – | 0.25 | 0.31 | 3.2 | 2 | – | – | – | – | –
COc1cc(C(C)c2ccc3c(c2)c(C)cn3C)cc(OC)c1OC (stereo not drawn) | 90 | – | 0.28 | 0.31 | 0.32 | 0.31 | – | – | – | – | –
COc1cc(C(=O)c2ccc3c(c2)c(C(=O)O)cn3C)cc(OC)c1OC | 2 | – | > 10 | 7 | > 10 | > 10 | – | – | – | – | –
COc1cc(C(=O)c2ccc3ocnc3c2)cc(OC)c1OC | 0 | – | 0.47 | 0.34 | 10 | 2.8 | – | – | – | – | –
C=C(c1ccc2c(c1)c(C#N)cn2C)c1ccc(OC)c(OC)c1OC | 89 | 2.2 | 0.027 | 0.032 | 0.36 | 0.032 | – | – | – | – | –
COc1cc(C(=O)c2nc3ccc(Br)cc3n2C)cc(OC)c1OC | 37 | – | 2.4 | 2.3 | 10 | 2.7 | – | – | – | – | –
C=C(c1cc(OC)c(OC)c(OC)c1)c1ccc2c(c1)c(C=NO)cn2C | 93 | 2.6 | 0.021 | 0.0062 | 0.03 | 0.033 | – | – | – | – | Active
C=C(c1cc(OC)c(OC)c(OC)c1)c1ccc2c(c1)c(C=O)cn2C | 100 | 0.9 | 0.028 | 0.02 | 3 | 0.062 | – | – | – | – | Active
C=C(c1cc(OC)c(OC)c(OC)c1)c1ccc2[nH]ccc2c1 | 36 | – | 3.6 | 2.1 | 9 | 5.1 | – | – | – | – | –
COc1ccc(C(=O)c2ccc3c(ccn3C)c2)c(OC)c1OC | 100 | 0.4 | 0.24 | – | 0.38 | 0.24 | – | – | – | – | –
COc1cc(C(O)c2nc3cc(Br)ccc3n2C)cc(OC)c1OC (stereo not drawn) | 2 | – | > 10 | > 10 | > 10 | > 10 | – | – | – | – | –
C=C(c1ccc2c(c1)c(C=O)cn2C)c1ccc(OC)c(OC)c1OC | 98 | 4 | 0.032 | 0.032 | 1.8 | 0.23 | – | – | – | – | Active
COc1cc(C(O)c2nc3ccc(Br)cc3n2C)cc(OC)c1OC (stereo not drawn) | 22 | – | > 10 | > 10 | > 10 | > 10 | – | – | – | – | –
COc1cc(C(C)c2ccc3c(ccn3C)c2)cc(OC)c1OC (stereo not drawn) | 100 | 1 | 0.00033 | 0.00064 | 0.0068 | 0.0038 | >85 | Active | Active | Active | Active
COc1ccc(C(=O)c2ccc3c(c2)c(C=O)cn3C)c(OC)c1OC | 73 | – | 0.78 | 0.78 | > 10 | 5.3 | – | – | – | – | –

Further lines, with some results ahead:

inhibition (Bos taurus) [%] | IC50 [2] [µM] | SMILES | IC50 (HL-60) [µM] | IC50 (HeLa [1]) [µM] | IC50 (A549) [µM] | IC50 (HT-29) [µM] | Activity (HeLa [3]) [%] | Activity (HeLa [4]) | Activity (HeLa [5]) | Activity (HeLa [6]) | inhibition (HeLa [7])
97 | 4.7 | C=C(c1ccc2c(ccn2C)c1)c1ccc(OC)c(OC)c1OC | 0.28 | 0.032 | 0.73 | 0.31 | – | – | – | – | –
5 | – | COc1cc(C(C)c2ccc3[nH]ccc3c2)cc(OC)c1OC (stereo not drawn) | 3.4 | 2.3 | 4.9 | 3.3 | – | – | – | – | –
88 | 7 | COc1cc(C(=CC=O)c2ccc3c(c2)c(C=O)cn3C)cc(OC)c1OC | 0.033 | 0.031 | 0.34 | 0.22 | – | – | – | – | –
32 | – | C=C(c1ccc2c(c1)c(CO)cn2C)c1ccc(OC)c(OC)c1OC | 0.22 | 0.3 | 0.44 | 0.46 | – | – | – | – | –
40 | – | COc1ccc(C(=O)c2ccc3c(c2)c(C#N)cn3C)c(OC)c1OC | 0.29 | 0.27 | 2 | 0.31 | – | – | – | – | –
0 | – | COc1ccc(C(C)c2ccc3c(c2)c(C=NN)cn3C)c(OC)c1OC (stereo not drawn) | 1.8 | 0.43 | > 10 | 3.2 | – | – | – | – | –
95 | 4 | C=C(c1ccc2c(c1)c(C=NO)cn2C)c1ccc(OC)c(OC)c1OC | 0.27 | 0.034 | 0.29 | 0.32 | – | – | – | – | –
12 | – | C=C(c1cc(OC)c(OC)c(OC)c1)c1ccc2c(c1)c(C=NN)cn2C | 0.18 | 0.038 | 3.2 | 0.3 | – | – | – | – | –
91 | 5 | C=C(c1cc(OC)c(OC)c(OC)c1)c1ccc2c(c1)c(C(=O)O)cn2C | 1.1 | 0.88 | 1.1 | 0.55 | – | – | – | – | –
93 | 0.9 | C=C(c1cc(OC)c(OC)c(OC)c1)c1ccc2c(c1)c(C(N)=O)cn2C | 0.00011 | 0.00025 | 0.0018 | 0.00051 | >85 | Active | Active | Active | Active
96 | – | COc1cc(/C(=C\C=O)c2ccc3c(c2)c(C=O)cn3C)cc(OC)c1OC | 0.029 | 0.03 | 0.32 | 0.17 | – | – | – | – | –
87 | – | COc1ccc(C(C)c2ccc3c(ccn3C)c2)c(OC)c1OC (stereo not drawn) | 0.37 | 0.31 | 0.47 | 0.33 | – | – | – | – | –
98 | 7.9 | COc1cc(C(=O)c2ccc3c(ccn3C)c2)cc(OC)c1OC | 0.027 | 0.025 | 0.19 | 0.027 | – | – | – | – | –
90 | 4.7 | COc1cc(C(=CC#N)c2ccc3c(c2)c(C#N)cn3C)cc(OC)c1OC | 0.0048 | 0.0035 | 0.0049 | 0.0021 | >85 | Active | Active | Active | Active
61 | 16.9 | COc1cc(C(=O)c2ccc3c(c2)c(C=O)cn3C)cc(OC)c1OC | 0.31 | 0.32 | > 10 | 3 | – | – | – | – | –
37 | – | COc1cc(C(=O)c2nc3cc(Br)ccc3n2C)cc(OC)c1OC | 0.029 | 0.19 | 0.4 | 0.34 | – | – | – | – | –
0 | – | COc1cc(C(C)c2ccc3[nH]cc(C=O)c3c2)cc(OC)c1OC (stereo not drawn) | 5.4 | 5.8 | 9.1 | 5.8 | – | – | – | – | –
